High-throughput results: PubChem BioAssay, several laboratories
In the library only some 9.6% were active in any assay of this set; here they are far more common.
Ba/F3 V617F tox = reduce viability of Ba/F3 cells dependent on JAK2V617F. Ba/F3 EpoR-JAK2V617F viability, ATP luminescence. inhibition, % at 5.6 µM. hit rate 1.1% among 220,000;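 active = inhibition above the campaign mean plus 3 SD over all tested compounds, cut at about 24% in these data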;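 also: cytokine-independent growth of Ba/F3 cells driven by EpoR plus mutant JAK2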
BaF3 tox = reduces parental Ba/F3 cell viability, JAK2V617F counter-screen; CellTiter-Glo ATP luminescence; inhibition, % at 5.6 µM; hit rate 1.1% among 220,000;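 active = inhibition above a per-campaign cutoff, the mean inhibition of all tested compounds plus 3 SD, cut at about 27% in these data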
L major viab = inhibitors of Leishmania major promastigote growth; inhibition, % at 10 µM; Leishmania major promastigotes, resazurin fluorescence viability; hit rate 9% among 200,000; in the data active = inhibition above about 50%;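 also: promastigotes grown with compound for 44 hours at 28 °C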
APP 5UTR inh = APP translation inhibition. SH-SY5Y APP 5'UTR-luciferase reporter, luminescence. inhibition, % at 2 µM. hit rate 0.82% among 190,000. AID 1285;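 active = inhibition above a set limit, derived from the sample mean plus 3 SD, cut at about 45% in these data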
MT stabilize HCS = stabilizes microtubules in HeLa cells; % tubulin-high responders, % at 10 µM; hit rate 0.83% among 200,000; HeLa tubulin immunostaining HCS, 24 h; share of cells brighter than vehicle mean+2SD;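 active = plate Z-score above 3 for both tubulin-high and condensed-nucleus cell shares, with cell loss under 80%, at 10 µM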;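 also: anti alpha tubulin signal scored within the nucleus-defined area of each cell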
b-catenin transl = modulators of beta-catenin nuclear translocation. HeLa beta-catenin nuclear translocation, immunofluorescence imaging. nuclear translocation activity, % at 5 µM. hit rate 0.3% among 190,000;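 active = nuclear translocation activity above 50% at 5 µM, with a well cell count of 50 or more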;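 also: per-cell ratio of nuclear to cytoplasmic median beta-catenin stain intensity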
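Test system: human HeLa cells, native beta-catenin. Compound dosing: 5 µM primary single dose, 0.1% DMSO, 0.02–20 µM confirmation series. Incubation: compound exposure 24 h at 37°C. Detection: beta-catenin immunostaining with DAPI counterstain, 20x imaging, 6 fields/well. Read-out basis: Nuclear/cytoplasmic beta-catenin signal ratio, % activation.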
L major 1uM = blocks Leishmania major promastigote growth at 1 uM, repeat screen | shares compounds with L major viab | L. major promastigote growth, resazurin fluorescence, 48 h | AID 1258 | inhibition, % at 1 µM | hit rate 13% among 1,100;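 active = inhibition above about 50% in both repeat tests, limit read from the data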
Of the large screens only hits and unclear results are named; the others gave an inactive call (follow-up assays come after a bar, where shown).

O=C(NC(=S)N1CCN(C(c2ccccc2)c2ccccc2)CC1)c1ccc(S(=O)(=O)N2CCOCC2)cc1	L major viab 99.5 | L major 1uM inactive
Cc1sc(N)c(C#N)c1C	L major viab 51 | L major 1uM inactive
Nc1cc2nc[nH]c2cc1N	none
Cc1ccc(-n2nc(-c3cccs3)cc2C(=O)NCC2CCCO2)c(C)c1 (configuration not stated)	L major viab 92.1 | L major 1uM inactive
COc1ccccc1Oc1cc(C#N)c(C#N)cc1-n1nnc2ccccc21	L major viab 98 | L major 1uM inactive
Cc1cccc(-n2c3nc(=O)[nH]c(=O)c-3cc3cc([N+](=O)[O-])ccc32)c1	L major viab 95 | L major 1uM inactive
CCOC(=O)N=Nc1c2ccccc2c2nc3no[nH]c3nc12	L major viab 101, APP 5UTR inh 94 | L major 1uM 100
Cc1nnc(SCC(=O)NC(C)c2ccccc2)[nH]c1=O (configuration not stated)	none
CC(C)CC(NS(=O)(=O)c1cccc(C(=O)O)c1)C(=O)O (configuration not stated)	none
Cn1nc(C(F)(F)F)c2cc(NC(=O)OCc3ccc(C(C)(C)C)cc3)sc21	L major viab 97 (no result: b-catenin transl) | L major 1uM inactive
O=C(COC(=O)/C=C/c1ccc(Cl)cc1)NCCc1ccccc1	none (no result: b-catenin transl)
C(=N\Nc1nc(N2CCCC2)nc(N2CCCC2)n1)/c1cccnc1	none
Cc1ccc(/C(O)=C/c2nc3ccccc3oc2=O)cc1	none (no result: L major viab, APP 5UTR inh, MT stabilize HCS)
O=C(Nc1ccc(Cl)c(C(F)(F)F)c1)c1ccco1	none (no result: b-catenin transl)
CCOc1cc(CN2CCN(CCc3ccccc3)C(CCO)C2)ccc1OC (configuration not stated)	none
CC(=O)Nc1ccc(S(=O)(=O)Nc2ccc(C(=O)NCC(=O)O)cc2)cc1	none (no result: L major viab, APP 5UTR inh, MT stabilize HCS)
COC(=O)c1ccc(COc2ccc(C3C4=C(CCCC4=O)Nc4onc(C)c43)cc2)cc1 (configuration not stated)	L major viab 100 (no result: b-catenin transl) | L major 1uM 55
O=C(O)c1ccc2c3c(ncnc13)-c1ccccc1C2=O	L major viab 98 | L major 1uM inactive
CN(Cc1cnccn1)Cc1nc(Cc2cccc(F)c2)no1	none
O=C(C1=C[C@@H](C2CCCCC2)C[C@@H](OCCCCO)O1)N1CCOCC1	none
C[C@H]1CC[C@H]2C(=O)N3[C@H](c4cccc(N5CCCC5=O)c4)[C@@H](C)CC[C@H]3C(=O)N2[C@@H]1c1cccc(N2CCCC2=O)c1	L major viab 82 | L major 1uM inactive
O=c1oc2ccccc2nc1/C=C(O)/C=C\c1ccccc1	L major viab 99 | L major 1uM inactive
O=C(Nc1ccc(F)cc1F)N1CCCCC1c1cccnc1 (configuration not stated)	L major viab 73.2 | L major 1uM inactive
CC1=CCC(/C=N\Nc2nnc3c(n2)[nH]c2ccccc23)CC1 (configuration not stated)	L major viab 51.8 | L major 1uM inactive
O=C(CSc1nncn1-c1ccccc1)c1c[nH]c2ccccc12	none
Cc1cc(/C=C2\SC(=S)NC2=O)c(C)n1-c1cccc(O)c1	none (no result: L major viab, APP 5UTR inh, MT stabilize HCS)
c1cc2c(cc1C1CCCCC1)c1c3n2CCCNC3CCC1 (configuration not stated)	L major viab 100 | L major 1uM inactive
CCc1c(C)c2nncn2[nH]c1=O	none
CCN(CC(O)Cn1c2ccccc2c2ccccc21)S(=O)(=O)c1ccc(C)cc1 (configuration not stated)	L major viab 100 | L major 1uM inactive
O=C1CSC(c2cn(-c3ccccc3)nc2-c2cc3ccccc3oc2=O)N1Cc1ccccc1 (configuration not stated)	L major viab 61, MT stabilize HCS 31 (no result: b-catenin transl) | L major 1uM inactive
COc1ccc2cc(C3NC(=O)c4ccccc4N3)c(Cl)nc2c1 (configuration not stated)	none
N#C/C(=C\c1ccc(-c2ccc(Br)cc2)o1)C(=O)NCCc1c[nH]c2ccccc12	none
CCn1c(O)c(N=NC(=O)c2ccc(CSc3nncn3C)cc2)c2ccccc21	none (no result: b-catenin transl)
O=C(Nc1ccc2nc(-c3ccco3)[nH]c2c1)c1cccs1	L major viab 88.3 | L major 1uM inactive
